Measurements reported in ChEMBL document CHEMBL1147104, “Neonatal coinfection model of coagulase-negative Staphylococcus (Staphylococcus epidermidis) and Candida albicans: fluconazole prophylaxis enhances survival and growth” (Antimicrob Agents Chemother, 2007).
The source made the active and inactive calls. The calls are words filed in the database; no cut-off is given here.

Tests used:
[1] = test system: Candida albicans; test: Inhibition of Candida albicans ATCC 32354 at 1 ug/ml by broth microdilution method; format: functional, organism-based
Procedure, shortened: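 CLSI M27-A2 broth microdilution. Inoculum was 1-5 × 10³ CFU/ml in RPMI 1640 buffered with MOPS to pH 7. Twofold drug dilutions from 125 to 0.25 µg/ml were tested at 35°C for 48 h, with visual reads at 24 and 48 h. The MIC was the lowest concentration giving a ≥50% decrease in turbidity. Trailing growth at 48 h was counted as susceptible.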

[2] = test system: Staphylococcus epidermidis; test: Inhibition of Staphylococcus epidermidis Hay ATCC 55133 at 1 ug/ml by broth microdilution method; format: functional, organism-based
[3] = Serum trough levels in Wistar rat pup at 10 mg/kg of body weight/day, ip after 24 hrs by ELISA; format: ADME, organism-based; design: dose 10 mg/kg, route intraperitoneal; conditions: read-out: Cmin
Procedure, shortened: (§1)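 Pups received 10 mg/kg/day i.p. for 4 days. Troughs were taken just before the next dose (24, 48, 72 h) and 24 h after the fourth dose (96 h). Blood was collected by cardiac puncture from 12-15 pups per time point, and serum from 3 pups was pooled per sample, giving 4-5 samples. Serum was stored at −70°C and assayed in one batch. The assay was linear from 0.2 to 200 µg/ml.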

[4] = Serum trough levels in Wistar rat pup at 10 mg/kg of body weight/day, ip after 48 hrs by ELISA; format: ADME, organism-based; design: dose 10 mg/kg, route intraperitoneal; conditions: read-out: Cmin; procedure, shortened: as §1
[5] = Serum trough levels in Wistar rat pup at 10 mg/kg of body weight/day, ip after 72 hrs by ELISA; format: ADME, organism-based; design: dose 10 mg/kg, route intraperitoneal; conditions: read-out: Cmin; procedure, shortened: as §1
[6] = Serum trough levels in Wistar rat pup at 10 mg/kg of body weight/day, ip after 96 hrs by ELISA; format: ADME, organism-based; design: dose 10 mg/kg, route intraperitoneal; conditions: read-out: Cmin; procedure, shortened: as §1
[7] = test system: Rattus norvegicus; test: Survival of neonatal Wistar rat infected with Candida albicans ATCC 32354 at 10 mg/kg of body weight/day, ip for 4 days beginning 24 hrs before infection; format: functional; conditions: route intraperitoneal
Procedure, shortened: (§2)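 Wistar pups aged 1-2 days, kept with dams, were immunosuppressed with 0.2 ml 20% intralipid i.p. (two doses on day 1, one each on days 2 and 3). Drug or placebo was given i.p. daily for 4 days from 24 h before infection. Littermates were randomized and infected s.c. on days 2 and 3 with 2 × 10⁸ CFU C. albicans, alone or with 2 × 10⁶ CFU S. epidermidis. Survival was followed daily for 9 days; groups were compared by Fisher exact test.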

[8] = test system: Rattus norvegicus; test: Survival of neonatal Wistar rat infected with Staphylococcus epidermidis Hay and Candida albicans ATCC 32354 at 10 mg/kg of body weight/day, ip for 4 days beginning 24 hrs before infection; format: functional; conditions: route intraperitoneal; procedure, shortened: as §2
[9] = test system: Rattus norvegicus; test: Increase in growth of neonatal Wistar rat infected with Candida albicans ATCC 32354 assessed as weight gain at 10 mg/kg of body weight/day, ip for 4 days beginning 24 hrs before infection relative to control; format: functional, organism-based; design: dose 10 mg/kg
Procedure, shortened: (§3)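 In intralipid-immunosuppressed neonatal Wistar pups, littermates were randomized, dosed i.p. daily for 4 days from 24 h pre-infection, and infected s.c. on days 2 and 3 with 2 × 10⁸ CFU C. albicans, with or without 2 × 10⁶ CFU S. epidermidis. Nonedematous weight was recorded daily for 9 days. Slopes of each pup's weight curve were calculated, and group means were compared by one-way ANOVA.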

[10] = test system: Rattus norvegicus; test: Increase in growth of neonatal Wistar rat infected with Candida albicans ATCC 32354 and Staphylococcus epidermidis Hay assessed as weight gain at 10 mg/kg of body weight/day, ip for 4 days beginning 24 hrs before infection relative to control; format: functional, organism-based; design: dose 10 mg/kg; procedure, shortened: as §3
[11] = test system: Rattus norvegicus; test: Decrease in mortality of neonatal Wistar rat infected with Candida albicans ATCC 32354 at 10 mg/kg of body weight/day, ip for 4 days beginning 24 hrs before infection; format: functional; design: scale not given: the % may be the effect or the level left; conditions: route intraperitoneal; procedure, shortened: as §2
[12] = test system: Rattus norvegicus; test: Decrease in mortality of neonatal Wistar rat infected with Candida albicans ATCC 32354 and Staphylococcus epidermidis Hay at 10 mg/kg of body weight/day, ip for 4 days beginning 24 hrs before infection; format: functional; design: scale not given: the % may be the effect or the level left; conditions: route intraperitoneal; procedure, shortened: as §2

**Q.** For `OC(Cn1cncn1)(Cn1cncn1)c1ccc(F)cc1F` [FLUCONAZOLE], which Activity [1] is on record?
**A.** Its Activity is “Active”.

**Q.** What about the Activity [2] of the same molecule?
**A.** The Activity was “inactive”.

**Q.** And the concentration at 24 h [3]?
**A.** The concentration at 24 h was 1550 ng/mL.

**Q.** What about the concentration at 48 h [4] of the same molecule?
**A.** The concentration at 48 h was 2500 ng/mL.

**Q.** And the concentration at 72 h [5]?
**A.** Its concentration at 72 h is 1510 ng/mL.

**Q.** What about the concentration at 96 h [6] of the same molecule?
**A.** Its concentration at 96 h is 1030 ng/mL.

**Q.** What about the survival at 10 mg/kg [7] of the same molecule?
**A.** Its survival at 10 mg/kg is 85.7%.

**Q.** What about the survival at 10 mg/kg [8] of the same molecule?
**A.** Its survival at 10 mg/kg is 75.6%.

**Q.** And the Activity [9]?
**A.** The Activity was “Active”.

**Q.** And the Activity [10]?
**A.** Its Activity is “Active”.

**Q.** What about the Activity [11] of the same molecule?
**A.** Its Activity is 30%.

**Q.** What about the Activity [12] of the same molecule?
**A.** The Activity was 36%.
